# Measured values: PubChem BioAssay AID743208 (The Scripps Research Institute Molecular Screening Center, 2013)
# Out of some 2,100 compounds screened, about 30 (1%) were called active. A selection follows. Unmarked numbers belong to inactive results.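 Rule for the calls: active = inhibition above about 20% chosen separately for each screening run (limit read from the data); inactive = the rest.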
# Target: Disintegrin and metalloproteinase domain-containing protein 10 (Homo sapiens) (UniProt O14672)
# Sequence (O14672 214-748 limits assumed): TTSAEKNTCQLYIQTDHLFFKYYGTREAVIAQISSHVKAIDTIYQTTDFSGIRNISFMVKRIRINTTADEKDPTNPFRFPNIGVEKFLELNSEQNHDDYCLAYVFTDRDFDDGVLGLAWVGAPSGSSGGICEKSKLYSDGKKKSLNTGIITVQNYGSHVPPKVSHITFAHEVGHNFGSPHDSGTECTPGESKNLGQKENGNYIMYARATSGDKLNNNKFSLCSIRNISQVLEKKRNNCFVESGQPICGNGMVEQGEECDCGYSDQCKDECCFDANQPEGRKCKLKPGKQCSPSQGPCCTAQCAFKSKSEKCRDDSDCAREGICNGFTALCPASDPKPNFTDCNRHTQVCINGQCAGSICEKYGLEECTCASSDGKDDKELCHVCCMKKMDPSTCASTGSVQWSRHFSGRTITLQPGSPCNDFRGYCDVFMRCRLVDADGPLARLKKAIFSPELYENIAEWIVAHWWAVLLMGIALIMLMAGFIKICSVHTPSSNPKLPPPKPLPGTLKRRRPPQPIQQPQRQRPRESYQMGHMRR
# Experiment: human ADAM10 inhibitors, confirmation, biochemical, QFRET, triplicate (AID 743208);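 note: 0% = DMSO wells and 100% = marimastat wells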
# Conditions: ADAM10 QFRET peptide cleavage, EDANS fluorescence; at 6.95 µM; stronger effect = higher value
# Outline: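 Material: ADAM10 enzyme, FRET peptide substrate | Technique: Fluorescence of cleaved EDANS peptide, excitation 359 nm, emission 460 nm | Evaluation: % inhibition relative to DMSO and marimastat wells | Repeats: Triplicate per compound | Times: 30 min preincubation and 3 h reaction at 25 °C | Benchmarks: DMSO low control, 1 µM marimastat high control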
row,Structure (SMILES),inhibition
1,COc1cc(Cl)c(S(=O)(=O)N2CCN(Cc3ccc4c(c3)OCO4)CC2)cc1Cl,3.51%
2,O=C(/C=C/c1ccc(F)cc1)NC(=S)NNC(=O)c1cccnc1,0.49%
3,O=C(CC(O)(C(F)(F)F)C(F)(F)F)Nc1ccc(Cl)c(Cl)c1,2.03%
4,CCOc1ccc(N2C(=O)CC(N(CCc3ccc(OC)c(OC)c3)C(=S)Nc3ccccc3)C2=O)cc1 (stereo unspecified),0.13%
5,CC(C)(C)OC(=O)CNC(=O)c1[nH]cnc1C(=O)N[C@@H](Cc1ccccc1)C(=O)OCc1ccccc1,6.97%
6,COc1cccc(C2CC(c3ccccc3)=NN2S(=O)(=O)c2ccccc2)c1OC (stereo unspecified),4.77%
7,Cc1cc(C)cc(NC(=S)NCCc2c[nH]c3ccccc23)c1,2.41%
8,COc1ccc(NS(=O)(=O)c2ccc(C)c(C(=O)NNC(=O)c3csc(N4CCOCC4)n3)c2)cc1,2.95%
9,CCC1(C)Cc2c(sc3nnn(CC(=O)Nc4ccc(Cl)cc4)c(=O)c23)CO1 (stereo unspecified),6.24%
10,O=C(CSC1=NCCS1)Nc1nc(-c2ccccc2)cs1,0.24%
11,COc1ccc(C(N)c2csc(NC(=O)Nc3cccc(C(F)(F)F)c3)n2)cc1 (stereo unspecified),3.14%
12,O=C1NC(Nc2nc3ccccc3s2)(C(F)(F)F)C(=O)N1C1CCCCC1 (stereo unspecified),3.12%
13,Cc1cc(C)cc(NC(=O)CSCc2cnn(-c3ccccc3)c2-n2cccc2)c1,7.84%
14,Cc1ccc(OCc2nnc(SC/C=C/c3ccccc3)n2Cc2ccco2)cc1,5.61%
15,CC(C)(C)N1C(=O)[C@H]2[C@@H](c3ccc(Br)cc3)N3C(=O)N(c4cccc(Cl)c4)C(=O)[C@@]3(C)[C@H]2C1=O,2.62%
16,O=C(Nc1cccc(S(=O)(=O)Nc2ccc(Cl)cc2)c1)c1ccc2c(c1)OCCO2,8.03%
17,O=C(NCc1ccccc1)c1onc(CSc2nc3ccccc3[nH]2)c1C(=O)NCc1ccccc1,5.46%
18,CC(C)Oc1ccc(CC(=O)NNC(=S)Nc2ccc(Br)cc2)cc1,3.54%
19,COC(=O)C1NN=C(C(=O)c2ccc(Br)cc2)C1c1cccc(Br)c1 (stereo unspecified),3.07%
20,COc1ccc(C(=O)NNC(=S)NC(=O)c2ccccc2)cc1,0.52%
21,COc1ccc([C@H]2CC(=O)C=C(c3ccc(OC(F)(F)F)cc3)C2)cc1OC,1.68%
22,COc1cc(/C=C2/SC(=S)N(Cc3ccccc3)C2=O)cc(OC)c1O,7.56%
23,O=C(Oc1cccc(N2C(=O)C3C4c5ccccc5C(c5ccccc54)C3C2=O)c1)c1ccco1 (stereo unspecified),3.26%
24,CC1(C)C=Cc2c(ccc3c2OC[C@@H](c2ccc(O)cc2O)C3)O1,9.96%

row,Structure (SMILES),inhibition
1,CCOc1cc(/C=N/NC(=O)c2cc(-c3ccccc3)nc3ccccc23)ccc1O,9.93%
2,C=C(C)COc1ccc(-c2n[nH]c(C)c2-c2ccccc2)c(O)c1,5.81%
3,Cc1cccc(CCNS(=O)(=O)c2ccc(S(=O)(=O)NC3CCCC3)cc2)c1,0.65%
4,Cc1ccccc1-n1c(SCC(=O)Nc2cccc3ccccc23)nc(O)cc1=O,-0.12%
5,COc1ccccc1CC1(C)C(=O)Nc2ccc(OC(F)(F)F)cc21 (stereo unspecified),0.74%
6,O=C(OCc1ccc(-c2ccccc2)cc1)c1cccc(O)c1,12.8%
7,O=S(=O)(c1cccc(S(=O)(=O)N2CCC(n3nnc4ccccc43)CC2)c1)N1CCCCC1,0.35%
8,COc1cccc(NC(=O)CN2CCN(c3nc(-c4cccc(OC)c4)cs3)CC2)c1,8.73%
9,C=CCC[C@@H](Cc1ccc(F)cc1)C(=O)O[C@H](CNC(=O)[C@H](CC=C)CC(=O)N(CCO)Cc1ccccc1)c1ccccc1,11.4%
10,COc1cccc(NC(=O)C2C(c3ccccc3)C2(Cl)Cl)c1 (stereo unspecified),5.98%
11,CCOc1cc(NC(=O)c2ccccc2C(=O)O)c(OCC)cc1NC(=O)c1ccccc1F,3.74%
12,O=C(Cc1ccc(Cl)c(Cl)c1)Nc1ccc(SC(F)F)cc1,7.73%
13,COc1cccc(CC2(CO)CCCN(Cc3ccc(OC(F)F)cc3)C2)c1 (stereo unspecified),-1.93%
14,Cc1cc(O)ccc1-c1cc(C(=O)NCc2cc(C(F)(F)F)cc(C(F)(F)F)c2)[nH]n1,1.37%
15,Cn1nc(C(F)(F)F)c(C(=O)Nc2cccc(C(F)(F)F)c2)c1SCc1ccc(Cl)cc1,7.28%
16,CCC(C)(C)c1ccc(Oc2ccc(NC(=O)COC(=O)C3=COCCO3)cc2)cc1,9.01%
17,Cc1[nH]c2ccccc2c1C(=O)COC(=O)c1c(-c2ccccc2)noc1C,3.43%
18,Cn1c(CNc2nc(-c3ccccc3)cs2)nnc1SCC(=O)c1ccccc1,0.21%
19,COc1cc(/C=N/n2c(C)n[nH]c2=S)ccc1OCc1ccccc1,-0.86%
20,COc1ccc(C(CCN(Cc2ccc(OC)c(OC)c2)C(=O)CCl)c2ccccc2)cc1 (stereo unspecified),2.71%
21,O=S(=O)(c1ccccc1)N(Cc1cccc(F)c1)c1ccccc1,3.92%
22,Cc1ccc(N(NC(=O)C(C)(C)O)C(=O)c2ccccc2)cc1C,0.68%
23,Cc1ccc(C)c(NC(=S)NNC(=O)c2csc(C)c2)c1,3.38%
24,Cc1ccc(/C=N/NC(=O)CSc2nc3ccccc3o2)cc1,0.27%

row,Structure (SMILES),inhibition
1,COc1ccc(OCCCn2cccc2/C=C2/C(=N)N3OC(C)=CC3=NC2=O)cc1,1.45%
2,COc1ccc(C(=O)NN2C(=O)C3C(c4ccccc4)C=CC(c4ccccc4)C3C2=O)cc1 (stereo unspecified),6.22%
3,COc1ccc(S(=O)(=O)N2CCN(C(C)C(=O)Nc3ccc(C(C)C)cc3)CC2)cc1 (stereo unspecified),4.39%
4,COc1ccc(C2CC(c3ccccc3)=NN2C(=O)COC(=O)COc2ccccc2)cc1 (stereo unspecified),8.14%
5,O=C(CSCc1ccc(Br)cc1)Nc1ccc(S(=O)(=O)N2CCCCCC2)cc1,7.76%
6,Cc1cnc(C(=O)OCc2c(C)cc(C(C)(C)C)cc2C)cn1,0.57%
7,Cc1cc(Nc2ccccc2)n(C(=O)c2ccc(N)cc2)n1,2.25%
8,CCCCCc1c(-c2ccc(OC)c(OC)c2)ncn1CCc1ccccc1OC,5.03%
9,O=C(CC1SC(=Nc2ccccc2)N(Cc2ccccn2)C1=O)Nc1cccc(Cl)c1 (stereo unspecified),7.51%
10,CC(C)(C)c1ccc(S(=O)(=O)NCC2CCN(C(=O)C(=O)c3cc4ccccc4o3)CC2)cc1,6.76%
11,CCCC(=O)n1nc(NCc2ccc(OC)cc2)nc1NCc1ccc(OC)cc1,9.12%
12,O=C1[C@H]2[C@@H](c3ccc(F)cc3)N3C(=O)N(c4ccc(C(F)(F)F)cc4)C(=O)[C@@]3(Cc3ccccc3)[C@H]2C(=O)N1C1CCCCC1,8.51%
13,CN(C)S(=O)(=O)c1cccc(NC(=O)COC(=O)C2(c3ccccc3F)CCCC2)c1,2.23%
14,O=C(NC(Cc1c[nH]c2ccccc12)C(=O)N/N=C/c1ccc(Br)cc1)c1cccs1 (stereo unspecified),9.54%
15,S=c1[nH]cc(-c2ccc(Cl)cc2)n1-c1ccccc1,1.28%
16,COC(=O)[C@@]12C[C@@H](CC(=O)NCCCCc3ccccc3)C(=O)N(CCc3ccc(OC)c(OC)c3)C1=CCC(C)(C)C2,5.78%
17,O=C(COC(=O)CCCSc1nc2ccccc2[nH]1)Nc1ccc(Oc2ccccc2)cc1,10.7%
18,COc1ccc([C@@H]2[C@@H]3C(=O)N(C(C)(C)C)C(=O)[C@@H]3[C@]3(Cc4ccccc4)C(=O)N(c4cccc(Br)c4)C(=O)N23)cc1,5.88%
19,CC1(Cc2cccc(C#N)c2)C(=O)Nc2ccc(-c3cccc(C(F)(F)F)c3)cc21 (stereo unspecified),10.6%
20,Cc1ccc(NC(=O)c2nc[nH]c2C(=O)N[C@@H](CCCCNC(=O)OC(C)(C)C)C(=O)OC(C)(C)C)cc1,11.2%
21,O=Cc1cn(CCOc2ccc(F)cc2)c2ccccc12,2.15%
22,CCOc1ccc(Nc2oc(Cc3ccccc3)nc2C#N)cc1,1.49%
23,N/C(Cc1ccc([N+](=O)[O-])cc1)=N\OC(=O)COc1ccc2ccccc2c1,3.81%
24,CC(C)(C)OC(=O)N1CCC(NC(=O)c2[nH]cnc2C(=O)N[C@@H](Cc2ccccc2)C(=O)OCc2ccccc2)CC1,9.68%

row,Structure (SMILES),inhibition
1,Cc1cc(C)cc(NS(=O)(=O)c2ccc(Oc3ncc(C(F)(F)F)cc3Cl)cc2)c1,10.8%
2,Cc1ccc(S(=O)(=O)N2CCN(C(=O)COC(=O)c3c(C)cc(C)cc3C)CC2)c(C)c1,5.29%
3,Cc1ccc(S(=O)(=O)N(CC(=O)Nc2cccnc2)c2ccc(Br)cc2)cc1,2.78%
4,COc1ccc(Cl)cc1NC(=O)CN(C)C(=O)CCCc1c[nH]c2ccccc12,3.45%
5,O=C(NCCc1ccc(Cl)cc1Cl)c1cc([N+](=O)[O-])c[nH]c1=O,0%
6,C=CC[C@H](CC(=O)N(CCO)Cc1ccccc1)C(=O)N[C@@H](COC(=O)[C@@H](CC=C)Cc1ccc(F)cc1)Cc1ccccc1,8.13%
7,COc1cc(C2CC(=O)N3CN(Cc4ccccc4)CSC3=C2C#N)ccc1OCc1ccccc1 (stereo unspecified),5.28%
8,CC(N=Cc1nc(-c2ccccc2)oc1O)c1ccccc1 (stereo unspecified),2.54%
9,C=CCC[C@@H](Cc1ccc(F)cc1)C(=O)OC[C@H](Cc1c[nH]c2ccccc12)NC(=O)[C@@H](CC=C)CC(=O)N(CCO)Cc1ccccc1,10.1%
10,COc1ccc(Cl)cc1NC(=O)COC(=O)C(CC(C)C)N1C(=O)C2CC=CCC2C1=O (stereo unspecified),2.32%
11,Cc1cccc(C2c3[nH]c4ccccc4c3CCN2C(=O)c2cc(-c3cccn3C)n[nH]2)n1 (stereo unspecified),6.14%
12,N#Cc1nc(Cc2cccc3ccccc23)oc1NCc1ccc2c(c1)OCO2,6.72%
13,C#CCN(C[C@H]1[C@H](OC(=O)NC2CCCC2)[C@H](OC(=O)NC2CCCC2)C[C@H]2C(=O)N(c3ccccc3)C(=O)[C@@H]12)S(=O)(=O)c1ccc(C)cc1,2.92%
14,Cc1ccc(NS(=O)(=O)c2ccc(C)c(NC(=O)COc3ccc4ccccc4c3)c2)c(C)c1,9.74%
15,O=C(CNC(=O)c1ccc(Cl)cc1Cl)NCC(=O)Nc1ccccc1N1CCOCC1,0.46%
16,CCOc1ccc(Br)cc1S(=O)(=O)Nc1ccc(C(=O)OC(C)C(=O)N(C)c2ccccc2)cc1 (stereo unspecified),9.44%
17,CCC(C(=O)OCC(=O)Nc1ccccc1-c1ccccc1)c1ccccc1 (stereo unspecified),2.14%
18,Cc1csc(NC(=S)Nc2cccc(Cl)c2)n1,7.9%
19,CC(C)Oc1cc(F)ccc1-c1cc(C(=O)Nc2cccc(Cl)c2)[nH]n1,9.22%
20,c1ccc2c(CCN3CCNC[C@H]3Cc3cccc4ccccc34)cccc2c1,5.45%
21,COc1cc(/C=N/O)cc(Br)c1OS(=O)(=O)c1ccc(C)cc1,2.32%
22,O=C1[C@H]2[C@@H](c3ccc(C(F)(F)F)cc3)N[C@]3(CCCN(Cc4ccc(Br)cc4)C3=O)[C@H]2C(=O)N1Cc1ccccc1,6.04%
23,CC(C)(C)c1ccc(C(=O)Nc2cc(Cl)c(Br)cc2C(=O)O)cc1,3.89%
24,CC(C)C(=O)Nc1cccc(NC(=S)NC(=O)C(c2ccccc2)c2ccccc2)c1,7.37%
